We go through five compounds from ChEMBL document CHEMBL3352753, “Novel strategy to boost oral anticoagulant activity of blood coagulation enzyme inhibitors based on biotransformation into hydrophilic conjugates” (Bioorg Med Chem, 2014).

In one series the target is Coagulation factor X (Homo sapiens, UniProt P00742). Description: Inhibition of purified factor 10a (unknown origin) using chromogenic substrate S-2222 by spectrophotometry. The method, boiled down: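 Chromogenic assay with S-2222 substrate in 0.05 M Tris-HCl pH 8.4 or 0.15 M NaCl. Reaction started by adding enzyme, and A405 read continuously at 37 °C. IC50 taken from a plot of logit residual activity against log inhibitor concentration. Mean of three separate determinations.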
Sequence of Coagulation factor X (P00742 41-179 limits assumed): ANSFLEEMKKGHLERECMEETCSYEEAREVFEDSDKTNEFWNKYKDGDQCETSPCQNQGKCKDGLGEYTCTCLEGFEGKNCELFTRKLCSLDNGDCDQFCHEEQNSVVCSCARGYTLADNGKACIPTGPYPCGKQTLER
Sequence of Coagulation factor X (P00742 235-488 limits assumed): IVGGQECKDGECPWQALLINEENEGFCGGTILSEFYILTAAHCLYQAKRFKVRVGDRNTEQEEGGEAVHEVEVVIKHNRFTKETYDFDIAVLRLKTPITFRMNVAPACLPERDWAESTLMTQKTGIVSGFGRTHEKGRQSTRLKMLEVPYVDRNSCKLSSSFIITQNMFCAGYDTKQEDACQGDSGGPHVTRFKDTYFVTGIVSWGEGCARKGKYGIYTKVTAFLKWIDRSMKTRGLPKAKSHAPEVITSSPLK

For another series, the target named is Prothrombin (Homo sapiens, UniProt P00734). Description: Inhibition of purified thrombin (unknown origin) using chromogenic substrate S-2238 by spectrophotometry. The method, boiled down: (§1)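 Chromogenic amidolysis started by adding enzyme, with A405 monitored continuously at 37 °C. Thrombin was 0.20 U/mL final with S-2238. Trypsin was 1.0 U/mL final with S-2222. Hydrolysis rate recorded as mOD/min.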

The next series has as its target Trypsin (Homo sapiens, UniProt P07477+P07478+P35030). Description: Inhibition of purified trypsin (unknown origin) using chromogenic substrate S-2222 by spectrophotometry. The format is protein assay. The method, boiled down: as §1
Series [1] deals with Plasma. Description: Anticoagulant activity in cynomolgus monkey plasma assessed as concentration required to double prothrombin time by coagulometry. The format is functional, Macaca fascicularis. The method, boiled down:
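Citrated cynomolgus monkey blood spun at 3000 rpm for 10 min to give platelet-poor plasma, stored at −40 °C. Prothrombin time measured by coagulometer at 37 °C with thromboplastin, compared against a distilled water control. CT2 (concentration doubling clotting time) estimated from each individual concentration–response curve. Mean of three separate determinations.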

The nature of series [2]: Permeability of the compound at pH 6.5 after 2 hrs by PAMPA. Type of series: ADME. Conditions: read-out: permeability. The method, boiled down:
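PAMPA in a filter-plate sandwich. Sample was 50 µM final, in buffer with 10% DMSO, filtered before use. Donor was pH 6.5 and acceptor pH 7.4. Plates incubated 2 h at 25 °C in humid air. Donor and acceptor contents quantified by UV spectrum (270–400 nm) against reference standards. n = 2.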
Background: PAMPA measures passive passage across an artificial lipid membrane.

The test system of series [3] is Cynomolgus monkey. Description: Ex vivo anticoagulant activity in cynomolgus monkey plasma at 1 mg/kg, po as single bolus dose measured after 5 mins post dose. The format is functional, organism-based. Set-up: dose 1 mg/kg. Conditions: Macaca fascicularis.
For series [4], the system named is Plasma. Description: Drug metabolism in cynomolgus monkey plasma assessed as formation of glucuronide metabolite at 10 mg/kg, po as single bolus dose measured after 1 to 24 hrs post dose. Type of series: ADME, organism-based, Macaca fascicularis. Set-up: dose 10 mg/kg, route oral. To be noted: in vivo. The method, boiled down:
(§2)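 Male cynomolgus monkeys (4.0–4.5 kg, n = 3), fasted, given 10 mg/kg orally as a suspension in 0.5% methylcellulose. Blood sampled at 1, 2, 4, 6, 8, 12 and 24 h and spun to plasma. Samples underwent solid-phase extraction, were dried, reconstituted in mobile phase and measured by LC–MS/MS for parent and glucuronide, with an internal standard. Dose and concentrations expressed as free form. LOQ 10 ng/mL.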

Series [5] has as its system Cynomolgus monkey. Description: Ex vivo anticoagulant activity in cynomolgus monkey plasma at 0.1 mg/kg, iv as single bolus dose measured after 5 mins post dose. Conditions: Macaca fascicularis. Type of series: functional, organism-based. On the set-up: dose 0.1 mg/kg. The method, boiled down:
(§3)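 Cynomolgus monkeys (n = 3) received a single intravenous bolus. Citrated blood was taken 5 min later and platelet-poor plasma prepared by centrifugation. PT expressed relative to normal cynomolgus monkey plasma, as mean + SD.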

The subject of series [6] is Plasma. Description: Drug level in cynomolgus monkey plasma treated with 4'-Bromo-2'-[(5-chloro-2-pyridyl)carbamoyl]-6'-hydroxyl-1-isopropylpiperidine-4-carboxanilide hydrochloride at 10 mg/kg, po as single bolus dose measured after 1 to 24 hrs post dose. Type of series: ADME, organism-based, Macaca fascicularis. Set-up: dose 10 mg/kg, route oral. Conditions: in vivo. The method, boiled down: as §2

The nature of series [7]: Lipophilicity, logD of the compound. The format is physicochemical. Conditions: octanol/water.
Series [8] relates to Cynomolgus monkey. Description: Ex vivo anticoagulant activity in cynomolgus monkey plasma at 1 mg/kg, iv as single bolus dose measured after 5 mins post dose. To be noted: Macaca fascicularis. The format is functional, organism-based. Set-up: dose 1 mg/kg. The method, boiled down: as §3
The subject of series [9] is Cynomolgus monkey. Description: Ex vivo anticoagulant activity in cynomolgus monkey plasma at 1 to 10 mg/kg, po as single bolus dose measured after 5 mins post dose. Type of series: functional, organism-based. Conditions: Macaca fascicularis.

Each structure is given as a SMILES string. Activity calls are given as the source filed them. The rule behind the calls is not given here.

`CC(C)N1CCC(C(=O)Nc2c(O[C@@H]3O[C@H](C(=O)O)[C@@H](O)[C@H](O)[C@H]3O)cc(Cl)cc2C(=O)Nc2ccc(Cl)cn2)CC1` came in with an IC50 against Coagulation factor X of 15 nM.
For `CC(C)N1CCC(C(=O)Nc2c(O)cc(Br)cc2C(=O)Nc2ccc(Cl)cn2)CC1`, the IC50 was 4 nM at Coagulation factor X, over 100000 nM against Prothrombin and over 100000 nM against Trypsin. In addition, the 2PT in the series with Plasma [1] is 0.31 µM. In addition, the Papp at 2 h in series [2] is over 30 ×10⁻⁶ cm/s. In addition, in the series on Cynomolgus monkey [3], the outcome was Active. Besides, the Drug metabolism result with Plasma [4] is “metabolite_detected”.
Consider `CC(C)N1CCC(C(=O)Nc2c(O[C@@H]3O[C@H](C(=O)O)[C@@H](O)[C@H](O)[C@H]3O)cc(Br)cc2C(=O)Nc2ccc(Cl)cn2)CC1`, for which the IC50 against Coagulation factor X was 4.9 nM; against Prothrombin, over 100000 nM; against Trypsin, over 100000 nM. In addition, in the series with Plasma [1], the 2PT was 0.28 µM. Further, in the series on Cynomolgus monkey [5], the result was Active. Besides, in the series with Plasma [6], the Drug metabolism entry is “metabolite_detected”. This compound also registered a log distribution coefficient (logD) in [7] of -1.1.
As to `CC(C)N1CCC(C(=O)Nc2ccc(Cl)cc2C(=O)Nc2ccc(Cl)cn2)CC1`, half-maximal inhibition at Coagulation factor X (IC50) required 5.8 nM. Also, the 2PT with Plasma [1] was 0.22 µM. In addition, in series [2], the Papp at 2 h was over 30 ×10⁻⁶ cm/s. For the same compound, the outcome in the series on Cynomolgus monkey [8] and with Cynomolgus monkey [9] was Active. The logD in series [7] is 1.8.
At Coagulation factor X, `CC(C)N1CCC(C(=O)Nc2c(O)cc(Cl)cc2C(=O)Nc2ccc(Cl)cn2)CC1` showed a concentration for half-maximal inhibition (IC50) of 8.2 nM.

By IC50 is commonly meant the concentration that inhibits the measured activity by half. One may read the logD as the decadic logarithm of the distribution of all forms, ionised or not, between an organic phase and buffer at a given pH.
